Published values pooled from the literature.
Protocols differ between the studies behind these lines.
Target: Serine/threonine-protein kinase Nek6 (NEK6, Homo sapiens, UniProt Q9HC98)

C[C@@H]1CCN(c2nccc(-c3cnn4ncccc34)n2)C1 — remaining binding (binding; 1 µM): 100%
O=C(NCc1ncc(C(F)(F)F)cc1Cl)c1ccc2c(c1)C1(CCS(=O)(=O)CC1)[C@H](C1CC1)N2S(=O)(=O)c1ccc(F)cc1 — remaining binding (cell-free assay; competition with immobilised ligand; 1 µM): 100%
O=C(c1ccc(Nc2ncc(Cl)c(-c3cc4ccccc4s3)n2)cc1)N1CCC(N2CCCC2)CC1 — remaining binding (binding; competition with immobilised ligand; 1 µM): 35%
C=CC(=O)N1CCC(C(=O)NCC(=O)N2CCN(c3nc(-c4cnc(N)nc4C(F)F)nc(N4CCOCC4)n3)CC2)CC1 — remaining binding (binding; competition with immobilised ligand; 1 µM): 95%
CSc1cccnc1N1CCN(Cc2nc3ccccc3[nH]2)CC1 — remaining binding (cell-free assay; competition with immobilised ligand; 1 µM): 98%
N[C@H]1CCN(c2nccc(-c3cnn4ncccc34)n2)C1 — remaining binding (binding; 1 µM): 100%
COc1cnc(Nc2cccc(S(N)(=O)=O)c2)nc1N1CCN(c2ccccc2)C(=O)C1 — remaining binding (binding; competition with immobilised ligand; 1 µM): 98%
O=C(Nc1c[nH]nc1C(=O)NC1CCNCC1)c1cc(F)cc(F)c1 — remaining binding (binding; competition with immobilised ligand; 1 µM): 100%
CN(CCCC(F)(F)F)c1nccc(-c2cnn3ncccc23)n1 — remaining binding (binding; 1 µM): 100%
CNC(=O)[C@@H]1CC[C@@H](n2c(-c3ccc4cnccc4c3)nc3ccc(C(=O)NCc4cccc(C(N)=O)c4)cc32)C1 — remaining binding (binding; competition with immobilised ligand; 1 µM): 97%
O=C(c1ccc(Nc2ncc(Cl)c(-c3ccc(Cl)s3)n2)cc1)N1CCC(N2CCCC2)CC1 — remaining binding (binding; competition with immobilised ligand; 1 µM): 9.9%
CN(C)c1nccc(-c2cnn3ncccc23)n1 — remaining binding (binding; 1 µM): 100%
O=C(N[C@H]1CCCCC/C=C\C2C[C@@]2(C(=O)O)NC(=O)[C@@H]2C[C@@H](Oc3ccncc3)CN2C1=O)OC1CCCC1 (stereo partly shown) — remaining binding (binding; competition with immobilised ligand; 1 µM): 87%
Nc1ncc2c(n1)-c1c([nH]c3ccc(C#CC4CC4)cc13)CCCC2 — remaining binding (binding; competition with immobilised ligand; 1 µM): 90%
C[C@H](c1cccc(C#N)c1)n1cc(Cl)cc(C(N)=O)c1=N — remaining binding (cell-free assay; competition with immobilised ligand; 1 µM): 94%
CN(C)c1nccc(-c2cnc3ncccn23)n1 — remaining binding (binding; 1 µM): 94%
CS(=O)(=O)N1CCCC(NC(=O)[C@H](CCC2CCCCC2)NC(=O)c2ccc(CNC(=O)c3cnc4ccccn34)cc2)C1 (stereo partly shown) — remaining binding (cell-free assay; competition with immobilised ligand; 0.1 µM): 100%
c1cnn2ncc(-c3ccnc(N4CCC45COC5)n3)c2c1 — remaining binding (binding; 1 µM): 94%
COc1cc(-c2cn(C3CCc4ccccc4N(CC(F)(F)F)C3=O)nn2)ccc1-n1ccc(C)n1 (stereo not shown) — remaining binding (cell-free assay; competition with immobilised ligand; 1 µM): 100%
CN(c1nccc(-c2cnn3ncccc23)n1)C1CC1 — remaining binding (binding; 1 µM): 100%
NS(=O)(=O)c1cc(NC(=O)C2(c3ccccc3Cl)CC2)ccc1Oc1cccc(Cl)c1 — remaining binding (cell-free assay; competition with immobilised ligand; 1 µM): 81%
O=C(c1ccc(Nc2nccc(-c3cc4ccccc4s3)n2)cc1)N1CCC(N2CCCC2)CC1 — remaining binding (binding; competition with immobilised ligand; 1 µM): 87%
